Data from ChEMBL document CHEMBL4428028, “Novel Combretastatin-2-aminoimidazole Analogues as Potent Tubulin Assembly Inhibitors: Exploration of Unique Pharmacophoric Impact of Bridging Skeleton and Aryl Moiety” (J Med Chem, 2016).
The source made the active and inactive calls. The calls are words filed in the database; no cut-off is given here.

Tests used:
[1] = tested on: MCF7; assay: Antiproliferative activity against human MCF7 cells incubated for 48 hrs by sulforhodamine B assay; assay type: functional, cell-based; settings: MCF7, 48 h
Outline: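 MCF-7 cells (1 × 10⁵ cells/mL) attached 24 h in MEM with 10% FBS, 37 °C, 5% CO2. Exposed to serial dilutions, DMSO final <0.1%, for 48 h. TCA (50%) fixation, sulforhodamine B staining, IC50 determined. Three independent sets.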

[2] = tested on: HeLa; assay: Antiproliferative activity against human HeLa cells incubated for 24 hrs by sulforhodamine B assay; assay type: functional, cell-based
Outline: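 HeLa cells (1 × 10⁵ cells/mL) attached 24 h in MEM with 10% FBS, 37 °C, 5% CO2. Then treated with serial dilutions, DMSO final <0.1%, for 24 h. Fixed with 50% TCA, sulforhodamine B read-out, IC50 derived. Three independent experiments.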

[3] = Inhibition of goat brain tubulin assembly incubated for 10 mins by spectrophotometry; set-up: species or system Ovis aries
Outline: (§1)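 Goat brain tubulin (12 μM; glutamate-purified, >97% pure) held 10 min on ice with compound in 25 mM PIPES, 1 mM EGTA, 3 mM MgCl2, 1 M glutamate. Then 1 mM GTP added. Assembly followed at 350 nm, 37 °C, for 20 min. Three independent experiments.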

[4] = Binding affinity to goat brain tubulin assessed as reduction in binding of 5-(Quinolin-3-yl)-4-(3,4,5-trimethoxyphenyl)-1H-imidazol-2-amine to tubulin incubated for 15 mins by fluorescence based assay; set-up: species or system Ovis aries
Outline: (§2)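 Goat brain tubulin (3 μM) was preincubated with competitor (1–20 μM) in 25 mM PIPES, pH 6.8, for 15 min at 25 °C. The 2-aminoimidazole probe (6 μM) was then added for 15 min at 25 °C. Emission was recorded at 420–520 nm with excitation at 350 nm. Ki was calculated as EC50/(1 + L/Kd). Three sets were run.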

[5] = organism: Ovis aries; assay: Inhibition of goat brain tubulin assembly at 20 uM incubated for 10 mins by spectrophotometry; outline: as §1
[6] = organism: Ovis aries; assay: Binding affinity to goat brain tubulin at 10 uM pre-incubated for 30 mins before 50 uM podophyllotoxin exposure for 30 mins by fluorescence based assay
Outline: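 Displacement assay: tubulin was first incubated with the 2-aminoimidazole ligand for 30 min. It was then incubated without or with 50 μM podophyllotoxin or 50 μM CA-4 for a further 30 min. The read-out was the drop in fluorescence of the tubulin–ligand complex.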

[7] = organism: Ovis aries; assay: Binding affinity to goat brain tubulin incubated for 15 mins in presence of podophyllotoxin by fluorescence based assay; outline: as §2
[8] = tested on: MCF7; assay: Induction of cell cycle arrest in human MCF7 cells assessed as accumulation at G1 phase at 5 nM incubated for 24 hrs by propidium iodide staining based flow cytometry (reference value: 49%); assay type: functional
[9] = organism: Ovis aries; assay: (§3) Binding affinity to goat brain tubulin incubated for 10 mins by tryptophan fluorescence quenching based assay
Outline: (§4)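 Goat brain tubulin (2 μM), purified with 1 M glutamate, incubated 10 min at 25 °C with compound (1–20 μM) in 25 mM PIPES, pH 6.8. Tryptophan fluorescence read with excitation 295 nm. Kd obtained by fitting ΔF = ΔFmax·L/(Kd + L). Four independent sets.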

[10] = as §3; set-up: species or system Ovis aries; outline: as §4
[11] = tested on: MCF7; assay: Induction of cell cycle arrest in human MCF7 cells assessed as accumulation at S phase at 5 nM incubated for 24 hrs by propidium iodide staining based flow cytometry (reference value: 35%); assay type: functional
[12] = tested on: MCF7; assay: Induction of mitosis block in human MCF7 cells assessed as phospho-histone H3 (Ser10) staining positive cells level at 5 nM incubated for 24 hrs by immunostaining (reference value: 8 +/- 1%); assay type: functional
[13] = organism: Ovis aries; assay: Binding affinity to goat brain tubulin at 10 uM pre-incubated for 30 mins before 50 uM CA-4 exposure for 30 mins by fluorescence based assay
Outline: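 Tubulin first incubated 30 min with test compound, then 30 min without or with 50 μM CA-4 or 50 μM podophyllotoxin. Read-out is fluorescence of the tubulin–compound complex.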

[14] = tested on: MDA-MB-231; assay: Antiproliferative activity against human MDA-MB-231 cells incubated for 24 hrs by sulforhodamine B assay; assay type: functional, cell-based; settings: MDA-MB-231, 24 h
Outline: (§5)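 Cells grown in DMEM with 2.2 g/L sodium bicarbonate, 10% FBS and antibiotic–antimycotic at 37 °C under 5% CO2. Compounds were dissolved in DMSO and diluted in medium (final DMSO <0.1%). Cells were exposed to a concentration series for 24 h, fixed with 50% TCA and stained with sulforhodamine B. IC50 was derived from three independent experiments.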

[15] = tested on: MCF7; assay: Induction of cell cycle arrest in human MCF7 cells assessed as accumulation at G1 phase at 10 nM incubated for 24 hrs by propidium iodide staining based flow cytometry (reference value: 49%); assay type: functional
[16] = tested on: MCF7; assay: Induction of mitosis block in human MCF7 cells at 5 and 10 uM incubated for 24 hrs by immunostaining; assay type: functional, cell-based
[17] = organism: Ovis aries; assay: Binding affinity to goat brain tubulin at 6 uM incubated for 10 mins after 10 mins incubation with 10 and 30 uM vinblastine by fluorescence based assay
[18] = tested on: Huh-7; assay: Antiproliferative activity against human HuH7 cells incubated for 24 hrs by sulforhodamine B assay; assay type: functional, cell-based; settings: Huh-7, 24 h; outline: as §5
[19] = tested on: MCF7; assay: Induction of cell cycle arrest in human MCF7 cells assessed as accumulation at S phase at 10 nM incubated for 24 hrs by propidium iodide staining based flow cytometry (reference value: 35%); assay type: functional
[20] = tested on: MCF7; assay: Induction of mitosis block in human MCF7 cells assessed as phospho-histone H3 (Ser10) staining positive cells level at 10 nM incubated for 24 hrs by immunostaining (reference value: 8 +/- 1%); assay type: functional
[21] = target: T1, Tubulin (Homo sapiens) (UniProt P68371+Q9H4B7+P0DPH7+P68366+Q13509+Q71U36+P04350+Q3ZCM7+P07437+P68363+Q9BQE3+Q6PEY2+Q13885+Q9BVA1+Q9BUF5); assay: Induction of interphase microtubule network depolymerization in human MCF7 cells at 10 nM incubated for 24 hrs by immunostaining method; assay type: cell-based
[22] = organism: Ovis aries; assay: Binding affinity to goat brain tubulin at 6 uM […] with 10 and 30 uM paclitaxel by fluorescence based assay
[23] = tested on: MDA-MB-231; assay: Inhibition of cell migration of human MDA-MB-231 cells at 50 nM by wound closure assay; assay type: functional
Outline: (§6)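 MDA-MB-231 cells grown to 90% confluency in 35 mm dishes and scratched with a microtip. Incubated without or with compound. Wound closure imaged at 0, 4 and 18 h and expressed as percent closure.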

[24] = tested on: MCF7; assay: Induction of cell cycle arrest in human MCF7 cells assessed as accumulation at G2/M phase at 5 nM incubated for 24 hrs by propidium iodide staining based flow cytometry (reference value: 16%); assay type: functional
[25] = tested on: EMT6; assay: Antiproliferative activity against drug resistant mouse EMT6/AR1 cells incubated for 24 hrs by sulforhodamine B assay; assay type: functional, cell-based; settings: EMT6, 24 h; outline: as §5
[26] = target: T1, Tubulin (Homo sapiens); assay: Induction of interphase microtubule network depolymerization in human MCF7 cells at 5 nM incubated for 24 hrs by immunostaining method; assay type: cell-based
[27] = organism: Ovis aries; assay: Binding affinity to goat brain tubulin at 5 and 10 uM incubated for 10 mins by fluorescence based assay
Outline: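 Goat brain tubulin (2 μM) incubated 10 min at 25 °C with compound (5 and 10 μM) in 25 mM PIPES, pH 6.8. Ligand fluorescence spectra recorded at 420–520 nm, excitation 350 nm. Done three times.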

[28] = tested on: MCF7; assay: Induction of cell cycle arrest in human MCF7 cells assessed as accumulation at G2/M phase at 10 nM incubated for 24 hrs by propidium iodide staining based flow cytometry (reference value: 16%); assay type: functional
[29] = tested on: MCF7; assay: Induction of mitotic spindle disturbance in human MCF7 cells assessed as monopolar spindle formation at 5 and 10 nM incubated for 24 hrs by immunostaining; assay type: functional, cell-based
[30] = organism: Ovis aries; assay: Binding affinity to goat brain tubulin incubated for 15 mins in presence of CA-4 by fluorescence based assay
Outline: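 Tubulin (3 μM) preincubated with CA-4 (1–20 μM) in 25 mM PIPES, pH 6.8, 15 min at 25 °C. Then 6 μM compound added for another 15 min at 25 °C. Spectra 420–520 nm taken with excitation 350 nm. Ki from Ki = EC50/(1 + L/Kd). Three sets.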

[31] = tested on: MCF7; assay: Induction of cell cycle arrest in human MCF7 cells assessed as accumulation at G1 phase at 50 nM incubated for 24 hrs by propidium iodide staining based flow cytometry (reference value: 49%); assay type: functional
[32] = tested on: MDA-MB-231; assay: Inhibition of cell migration of human MDA-MB-231 cells at 150 nM by wound closure assay; assay type: functional; outline: as §6
[33] = tested on: MCF7; assay: Induction of cell cycle arrest in human MCF7 cells assessed as accumulation at G2/M phase at 50 nM incubated for 24 hrs by propidium iodide staining based flow cytometry (reference value: 16%); assay type: functional
[34] = tested on: MCF7; assay: Induction of cell cycle arrest in human MCF7 cells assessed as accumulation at S phase at 50 nM incubated for 24 hrs by propidium iodide staining based flow cytometry (reference value: 35%); assay type: functional

SMILES: COc1ccc(-c2[nH]c(N)nc2-c2cc(OC)c(OC)c(OC)c2)cc1
- IC50 [1]: 174 nM
- IC50 [2]: 166 nM
- IC50 [3]: 13000 nM

SMILES: COc1ccc(-c2[nH]c(N)nc2-c2cc(OC)c(OC)c(OC)c2)cc1OC
- IC50 [1]: 71 nM
- IC50 [2]: 68 nM
- IC50 [3]: 11000 nM

SMILES: COc1cc([C@@H]2c3cc4c(cc3[C@H](O)[C@H]3COC(=O)[C@H]23)OCO4)cc(OC)c1OC [PODOFILOX]
- Kd [4]: 300 nM

SMILES: COc1cc(-c2nc(N)[nH]c2-c2ccc(F)cc2)cc(OC)c1OC
- IC50 [1]: 3000 nM
- IC50 [2]: 3400 nM

SMILES: COc1cc(-c2nc(N)[nH]c2-c2ccc(Cl)cc2)cc(OC)c1OC
- IC50 [1]: 8000 nM
- IC50 [2]: 3000 nM

SMILES: Nc1nc(-c2ccccc2)c(-c2ccccc2)[nH]1
- IC50 [1]: 187 nM
- IC50 [2]: 197 nM
- inhibition [5]: inactive

SMILES: COc1cc(-c2nc(N)[nH]c2-c2cccc(N)c2)cc(OC)c1OC
- IC50 [1]: 6000 nM
- IC50 [2]: 8000 nM

SMILES: COc1cc(-c2nc(N)[nH]c2-c2ccc(N)nc2)cc(OC)c1OC
- IC50 [1]: 21000 nM
- IC50 [2]: 18000 nM

SMILES: COc1ccc(-c2[nH]c(N)nc2-c2cc(OC)c(OC)c(OC)c2)cc1O
- IC50 [1]: 220 nM
- IC50 [2]: 390 nM

SMILES: COc1cc(-c2nc(N)[nH]c2-c2ccccc2)cc(OC)c1OC
- IC50 [1]: 27000 nM
- IC50 [2]: 34000 nM

SMILES: COc1cc(-c2nc(N)[nH]c2-c2cccnc2)cc(OC)c1OC
- IC50 [1]: 13000 nM
- IC50 [2]: 4000 nM

SMILES: COc1cc(-c2nc(N)[nH]c2-c2cccc(O)c2)cc(OC)c1OC
- IC50 [1]: 53000 nM
- IC50 [2]: 18000 nM

SMILES: COc1cc(-c2nc(N)[nH]c2-c2cnc3ccccc3c2)cc(OC)c1OC
- Activity [6]: inactive
- Activity [7]: inactive
- Activity [8]: 34%
- Activity [9]: Dose-dependent effect
- Kd [10]: 1900 nM
- Activity [11]: 25%
- Activity [12]: 15%
- Activity [13]: inactive
- IC50 [14]: 96 nM
- Activity [15]: 16%
- Activity [16]: Active
- IC50 [1]: 3 nM
- Activity [17]: Active
- IC50 [2]: 10 nM
- IC50 [18]: 335 nM
- Activity [19]: 10%
- Activity [20]: 26%
- Activity [21]: Active
- Activity [22]: Active
- inhibition at 0.05 µM [23]: 56%
- Activity [24]: 40%
- IC50 [25]: 350 nM
- Activity [26]: Active
- Activity [27]: Active
- Activity [28]: 74%
- Activity [29]: Active
- Activity [30]: inactive
- IC50 [3]: 1600 nM
- inhibition ([3]; Ovis aries): Dose-dependent effect

SMILES: COc1ccc(/C=C\c2cc(OC)c(OC)c(OC)c2)cc1O [COMBRETASTATIN A4]
- Activity [31]: 14%
- Activity [8]: 51%
- Activity [11]: 23%
- IC50 [14]: 331 nM
- Activity [15]: 41%
- IC50 [1]: 18 nM
- IC50 [2]: 25 nM
- inhibition at 0.15 µM [32]: 52%
- IC50 [18]: 430 nM
- Activity [19]: 16%
- inhibition at 0.05 µM [23]: 8%
- Activity [24]: 26%
- Activity [33]: 63%
- IC50 [25]: 495 nM
- Activity [28]: 43%
- Activity [34]: 23%
- Kd [4]: 680 nM
- IC50 [3]: 1700 nM

SMILES: COc1cc(-c2nc(N)[nH]c2-c2ccc3[nH]ccc3c2)cc(OC)c1OC
- IC50 [1]: 8000 nM
- IC50 [2]: 3000 nM

SMILES: COc1cc(-c2nc(N)[nH]c2-c2cc(OC)c(OC)c(OC)c2)cc(OC)c1OC
- IC50 [1]: 12000 nM
- IC50 [2]: 8000 nM

SMILES: COc1cccc(-c2[nH]c(N)nc2-c2cc(OC)c(OC)c(OC)c2)c1
- IC50 [1]: 18000 nM
- IC50 [2]: 14000 nM
